{
  "source": "ChEMBL document CHEMBL4020714",
  "about": "“Design, synthesis, and evaluation of curcumin derivatives as Nrf2 activators and cytoprotectors against oxidative death” (Eur J Med Chem, 2017)",
  "assay_type_in_all_cases": "cell-based",
  "key": {"[1]": {"target": "T1, Nuclear factor erythroid 2-related factor 2 (Homo sapiens) (UniProt Q16236)", "T1 sequence (whole entry)": "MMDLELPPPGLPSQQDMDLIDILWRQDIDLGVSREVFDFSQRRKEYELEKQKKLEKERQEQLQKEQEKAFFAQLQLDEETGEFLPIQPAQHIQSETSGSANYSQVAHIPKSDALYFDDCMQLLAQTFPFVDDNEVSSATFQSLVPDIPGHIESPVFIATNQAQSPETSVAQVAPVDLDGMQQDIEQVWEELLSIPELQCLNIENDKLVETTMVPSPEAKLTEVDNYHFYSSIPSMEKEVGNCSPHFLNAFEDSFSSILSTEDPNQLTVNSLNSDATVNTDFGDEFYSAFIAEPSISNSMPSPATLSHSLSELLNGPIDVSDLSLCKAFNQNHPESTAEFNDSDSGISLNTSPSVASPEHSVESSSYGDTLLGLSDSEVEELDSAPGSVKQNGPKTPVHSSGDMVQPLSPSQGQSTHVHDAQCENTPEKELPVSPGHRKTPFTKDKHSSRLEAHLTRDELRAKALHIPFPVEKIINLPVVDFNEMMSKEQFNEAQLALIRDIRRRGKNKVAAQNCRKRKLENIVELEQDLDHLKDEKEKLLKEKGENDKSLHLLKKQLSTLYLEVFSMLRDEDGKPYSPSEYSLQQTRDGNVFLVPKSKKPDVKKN", "assay": "Activation of Nrf2 in human HepG2 cells assessed as increase in nuclear Nrf2 expression level at 5 uM after 1 to 6 hrs by Western blot analysis", "method_in_brief": "(§1)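 HepG2 cells (2×10^6/well) treated at the indicated concentrations and times. Whole-cell lysates, or nuclear and cytoplasmic fractions, are prepared and quantified by BCA. Samples are run at 40 μg/lane on 12% SDS-PAGE, transferred to nitrocellulose, probed with specific antibodies and HRP secondary (1/5000), and detected by ECL. Where used, LY294002 (15 μM), SP600125 (25 μM) or DTT (400 μM) is added 1 h before compound.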"}, "Homo sapiens": {"species_on_record": "Homo sapiens", "assay": "Induction of ERK phosphorylation in human HepG2 cells at 5 uM after 15 to 120 mins by Western blot analysis", "method_in_brief": "as §1"}, "[2]": {"target": "T1, Nuclear factor erythroid 2-related factor 2 (Homo sapiens)", "assay": "Activation of Nrf2 in human HepG2 cells assessed as increase in HO-1 expression level after 3 hrs by Western blot analysis", "method_in_brief": "as §1"}, "[3]": {"target": "T1, Nuclear factor erythroid 2-related factor 2 (Homo sapiens)", "assay": "Activation of Nrf2 in human HepG2 cells assessed as increase in GCLC expression level at 5 uM in presence of 25 uM JNK inhibitor SP600125 for 1 hr prior to compound treatment by Western blot analysis", "method_in_brief": "as §1"}, "[4]": {"target": "Kelch-like ECH-associated protein 1 (Homo sapiens) (UniProt Q14145)", "sequence (Q14145 whole entry)": "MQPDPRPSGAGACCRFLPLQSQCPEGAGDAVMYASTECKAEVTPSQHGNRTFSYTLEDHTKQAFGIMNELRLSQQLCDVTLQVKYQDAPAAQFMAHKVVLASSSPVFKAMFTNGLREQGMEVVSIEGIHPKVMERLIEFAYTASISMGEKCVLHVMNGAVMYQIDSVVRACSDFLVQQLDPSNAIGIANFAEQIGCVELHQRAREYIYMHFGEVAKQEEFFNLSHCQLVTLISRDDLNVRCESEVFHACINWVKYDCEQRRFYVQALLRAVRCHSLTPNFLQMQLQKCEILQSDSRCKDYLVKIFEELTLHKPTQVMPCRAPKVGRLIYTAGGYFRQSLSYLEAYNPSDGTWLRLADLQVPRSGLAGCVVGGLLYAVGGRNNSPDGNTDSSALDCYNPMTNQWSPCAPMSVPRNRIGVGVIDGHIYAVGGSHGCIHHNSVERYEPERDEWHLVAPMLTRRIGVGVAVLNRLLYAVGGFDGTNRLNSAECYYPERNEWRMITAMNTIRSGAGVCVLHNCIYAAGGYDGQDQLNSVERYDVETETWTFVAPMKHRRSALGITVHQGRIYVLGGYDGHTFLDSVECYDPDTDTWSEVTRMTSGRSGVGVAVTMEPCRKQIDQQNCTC", "assay": "Induction of keap1-dependent Nrf2 stabilization in human HepG2 cells assessed as upregulation of total Nrf2 level at 5 uM pretreated for 3 hrs followed by coincubation with 5 ug/ml cycloheximide for 24 hrs by Western blot analysis", "method_in_brief": "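HepG2 cells pretreated with or without 5 μM compound for 3 h, then given 5 μg/mL cycloheximide for the indicated periods (up to 24 h). Total lysates are immunoblotted for Nrf2. Half-life is obtained by fitting a single-phase decay model.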"}, "[5]": {"target": "T1, Nuclear factor erythroid 2-related factor 2 (Homo sapiens)", "assay": "Activation of Nrf2 in human HepG2 cells assessed as increase in Nrf2 expression level after 3 hrs by Western blot analysis", "method_in_brief": "as §1"}, "[6]": {"target": "T1, Nuclear factor erythroid 2-related factor 2 (Homo sapiens)", "assay": "(§2) Activation of Nrf2 in human HepG2 cells assessed as cytoprotection against t-BHP-induced oxidative cell death at 5 uM incubated for 24 hrs followed by compound removal with subsequent incubation with 900 uM of t-BHP for 6 hrs in presence of 100 nM copper chelator NEO for 1 hr prior to compound treatment by MTT assay", "method_in_brief": "(§3)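 HepG2 cells (5×10^3/well) seeded and grown 24 h in 1640 medium with 10% FBS at 37 °C and 5% CO2. Compound is added for 24 h, then removed, and cells are challenged with 900 μM t-BHP for 6 h at 37 °C. MTT (0.5 mg/mL) is added for 4 h, formazan dissolved in DMSO, and absorbance read at 570 nm. Where used, inhibitors are added 1 h before compound. Mean ± SD of three independent experiments.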"}, "[7]": {"target": "T1, Nuclear factor erythroid 2-related factor 2 (Homo sapiens)", "assay": "Activation of Nrf2 in human HepG2 cells assessed as increase in cytosolic Nrf2 expression level at 5 uM after 12 hrs by Western blot analysis", "method_in_brief": "as §1"}, "HepG2": {"system": "HepG2", "assay": "Cytotoxicity against human HepG2 cells assessed as reduction in cell viability at 5 uM after 24 hrs by MTT assay", "details": "hepg2, 24 h", "method_in_brief": "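MTT viability in HepG2 cells (5×10^3/well) after 24 h exposure to compound at 5 μM. Formazan dissolved in DMSO and absorbance read at 570 nm. Mean ± SD of three independent experiments.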"}, "[8]": {"target": "T1, Nuclear factor erythroid 2-related factor 2 (Homo sapiens)", "assay": "as §2, with “10 uM GCL inhibitor BSO” for “100 nM copper chelator NEO”", "method_in_brief": "as §3"}, "[9]": {"target": "T1, Nuclear factor erythroid 2-related factor 2 (Homo sapiens)", "assay": "as §2, with “400 uM metal ion” for “100 nM copper”, “EDTA” for “NEO”"}, "[10]": {"target": "T1, Nuclear factor erythroid 2-related factor 2 (Homo sapiens)", "assay": "Activation of Nrf2 in human HepG2 cells assessed as increase in GCLM expression level at 5 uM by Western blot analysis", "details": "TDE = time-dependent effect", "method_in_brief": "as §1"}, "[11]": {"target": "T1, Nuclear factor erythroid 2-related factor 2 (Homo sapiens)", "assay": "as §2, with “25 uM JNK inhibitor SP600125” for “100 nM copper chelator NEO”", "method_in_brief": "as §3"}, "[12]": {"target": "T2, Keap1/Nrf2 (Homo sapiens) (UniProt Q16236+Q14145)", "T2 sequence (Q14145 whole entry, looked up, one chain of several)": "as the sequence (Q14145 whole entry) above", "assay": "Inhibition of Keap1/Nrf2 interaction in human HepG2 cells assessed as increase in Nrf2 expression level after 3 hrs in presence of DTT for 1 hr prior to compound treatment by Western blot analysis", "method_in_brief": "as §1"}, "[13]": {"target": "RAC-alpha serine/threonine-protein kinase (Homo sapiens) (UniProt P31749)", "sequence (P31749 whole entry)": "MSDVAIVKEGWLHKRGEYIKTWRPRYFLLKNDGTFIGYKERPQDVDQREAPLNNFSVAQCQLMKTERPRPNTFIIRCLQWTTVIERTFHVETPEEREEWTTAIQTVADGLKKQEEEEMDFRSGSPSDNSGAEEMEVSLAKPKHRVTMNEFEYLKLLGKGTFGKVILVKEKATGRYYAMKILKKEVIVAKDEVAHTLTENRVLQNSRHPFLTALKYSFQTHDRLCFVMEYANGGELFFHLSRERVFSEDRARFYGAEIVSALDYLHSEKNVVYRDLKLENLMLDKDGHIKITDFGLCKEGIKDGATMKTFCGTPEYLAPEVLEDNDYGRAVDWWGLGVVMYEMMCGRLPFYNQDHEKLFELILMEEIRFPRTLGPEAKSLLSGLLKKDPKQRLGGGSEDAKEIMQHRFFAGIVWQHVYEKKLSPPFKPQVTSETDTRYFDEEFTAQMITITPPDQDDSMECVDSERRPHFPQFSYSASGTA", "assay": "Induction of Akt phosphorylation in human HepG2 cells at 5 uM by Western blot analysis", "details": "TDE = time-dependent effect", "method_in_brief": "as §1"}, "[14]": {"target": "T2, Keap1/Nrf2 (Homo sapiens)", "assay": "Inhibition of Keap1/Nrf2 interaction in human HepG2 cells assessed as decrease in Keap1 expression level after 3 hrs in presence of DTT for 1 hr prior to compound treatment by Western blot analysis", "method_in_brief": "as §1"}, "[15]": {"target": "T1, Nuclear factor erythroid 2-related factor 2 (Homo sapiens)", "assay": "Activation of Nrf2 in human HepG2 cells assessed as increase in cytosolic Nrf2 expression level after 3 hrs by Western blot analysis", "method_in_brief": "as §1"}, "[16]": {"target": "T1, Nuclear factor erythroid 2-related factor 2 (Homo sapiens)", "assay": "as §2, with “400 uM DTT” for “100 nM copper chelator NEO”", "method_in_brief": "as §3"}, "[17]": {"target": "T1, Nuclear factor erythroid 2-related factor 2 (Homo sapiens)", "assay": "Activation of Nrf2 in human HepG2 cells assessed as increase in cytosolic Nrf2 expression level at 5 uM after 1 to 6 hrs by Western blot analysis", "method_in_brief": "as §1"}, "[18]": {"target": "T1, Nuclear factor erythroid 2-related factor 2 (Homo sapiens)", "assay": "Activation of Nrf2 in human HepG2 cells assessed as increase in GCLC expression level after 24 hrs by Western blot analysis", "method_in_brief": "as §1"}, "[19]": {"target": "T1, Nuclear factor erythroid 2-related factor 2 (Homo sapiens)", "assay": "Activation of Nrf2 in human HepG2 cells assessed as increase in HO-1 expression level at 5 uM in presence of 25 uM JNK inhibitor SP600125 for 1 hr prior to compound treatment by Western blot analysis", "method_in_brief": "as §1"}},
  "note": "Activity calls are given as the source filed them. No cut-off for these calls is given here.",
  "data": [
    {"smiles": "CC(C)(C(=O)/C=C/c1ccc(O)c(O)c1)C(=O)/C=C/c1ccc(O)c(O)c1", "values": [
      {"measurement": "Activity", "setting": "[1]", "result": "Active"},
      {"measurement": "Activity", "setting": "Homo sapiens", "result": "inactive"},
      {"measurement": "Activity", "setting": "[2]", "result": "Active"},
      {"measurement": "Activity", "setting": "[3]", "result": "inactive"},
      {"measurement": "Activity", "setting": "[4]", "result": "Active"},
      {"measurement": "Activity", "setting": "[5]", "result": "Active"},
      {"measurement": "Activity", "setting": "[6]", "result": "inactive"},
      {"measurement": "Activity", "setting": "[7]", "result": "inactive"},
      {"measurement": "Activity", "setting": "HepG2", "result": "Non-Toxic"},
      {"measurement": "Activity", "setting": "[8]", "result": "inactive"},
      {"measurement": "Activity", "setting": "[9]", "result": "inactive"},
      {"measurement": "Activity", "setting": "[10]", "result": "Tde"},
      {"measurement": "Activity", "setting": "[11]", "result": "inactive"},
      {"measurement": "inhibition", "setting": "[12]", "result": "inactive"},
      {"measurement": "Activity", "setting": "[13]", "result": "Tde"},
      {"measurement": "inhibition", "setting": "[14]", "result": "inactive"},
      {"measurement": "Activity", "setting": "[15]", "result": "Dose-dependent effect"},
      {"measurement": "Activity", "setting": "[16]", "result": "inactive"},
      {"measurement": "Activity", "setting": "[17]", "result": "Active"},
      {"measurement": "Activity", "setting": "[18]", "result": "Dose-dependent effect"},
      {"measurement": "Activity", "setting": "[19]", "result": "inactive"}
    ]}
  ]
}
